Sampled rows, rich in hits. Any-hit rate of the full collection: about 2.6%.
CHO parental Ca = ATP-evoked calcium signal inhibitors, parental CHO, primary screen, counter-screen for OX1R antagonist project, cell-based, fluorescence, Fluo-8 calcium dye. parental CHO-K1, ATP-induced calcium, Fluo-8 fluorescence. inhibition, % at 5.6 µM. hit rate 0.63% among 330,000. AID 463079, 2010;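 active = inhibition above that plate's mean sample inhibition plus 3 SD, cut at about 26% in these data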;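 note: 0% = ATP-challenged DMSO wells and 100% = DMSO wells without ATP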
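Test system: parental CHO cells; detection: calcium-sensitive Fluo-8 fluorescence; evaluation: percent inhibition of calcium signal; also added: ATP as calcium-mobilizing challenge; repeats: one well per compound; control set: ATP-challenged DMSO wells low, unchallenged DMSO wells high; compound: single nominal dose of 5.6 µM per compound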
OXTR ag = human OXTR agonists, primary screen, fluorescence, CHO-OTR cells, Fluo-8 calcium | Fluo-8 calcium fluorescence; normalized: DMSO 0%, oxytocin 100% | activation, % at 3 µM | hit rate 0.32% among 320,000;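 active = activation above the mean of all tested compounds plus 3 SD, cutoff set per screening run, cut at about 20% in these data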;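 note: peak over basal fluorescence ratio from a 100 s FLIPR kinetic read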
OX1R antag-1 = OX1R (HCRTR1) antagonists, primary screen, fluorescence, CHO/OX1R cells, Fluo-8 calcium, orexin A; Fluo-8 calcium fluorescence; inhibition, % at 5 µM; hit rate 0.43% among 330,000; AID 434989, 2010;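 active = inhibition above its plate's threshold, mean inhibition of all tested compounds on the plate plus 3 SD, cut at about 37% in these data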;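 note: 0% = orexin A challenge wells and 100% = SB-334867-A antagonist wells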
OX1R antag-2 = antagonists of human orexin 1 receptor (OX1R). hit rate 1.8% among 330,000. inhibition, % at 6.6 µM. OX1R-expressing cells, FRET antagonist read-out; in the data active = inhibition mostly above about 38%, no sharp cut-off; inactive = mostly below about 40%;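 note: 0% = agonist challenge alone and 100% = reference antagonist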
OXTR potentiate = human OXTR potentiators, primary screen, fluorescence, CHO-OTR cells, Fluo-8 calcium | Oxytocin receptor (Homo sapiens), P30559 | Fluo-8 calcium fluorescence, potentiator mode; 0% = oxytocin EC15, 100% = EC100 | activation, % at 3 µM | hit rate 0.061% among 320,000 | AID 2445, 2010;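 active = activation above that plate's cutoff, the mean activation of tested compounds plus 3 SD, cut at about 6.6% in these data, passing the limit was not always enough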;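 note: 100% uses oxytocin at 75 nM as the full agonist control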
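assay system = CHO-OTR cells, human receptor | schedule = compound 6 min at room temperature before oxytocin, 100 s read | detection = Fluo-8 intracellular calcium fluorescence, ex 470-495, em 515-575 nm | evaluation = normalized max/min fluorescence ratio, % activation | control set = EC15 oxytocin alone as 0%, 75 nM oxytocin (EC100) as 100%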
V1R ag counter = agonists of human V1a receptor, primary screen, counter-screen for OXTR agonist project, fluorescence, CHO-V1R cells; Vasopressin V1a receptor (Homo sapiens), P37288; Fluo-8 calcium fluorescence, agonist mode; 0% DMSO, 100% 3 nM vasopressin; activation, % at 3 µM; hit rate 0.25% among 320,000; AID 2797, 2010;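 active = activation above the mean activation of all tested compounds plus 3 SD, per screening run, cut at about 20% in these data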;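 note: signal is peak over basal fluorescence ratio across a 100 second FLIPR read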
Target sequence (P37288 whole entry, looked up): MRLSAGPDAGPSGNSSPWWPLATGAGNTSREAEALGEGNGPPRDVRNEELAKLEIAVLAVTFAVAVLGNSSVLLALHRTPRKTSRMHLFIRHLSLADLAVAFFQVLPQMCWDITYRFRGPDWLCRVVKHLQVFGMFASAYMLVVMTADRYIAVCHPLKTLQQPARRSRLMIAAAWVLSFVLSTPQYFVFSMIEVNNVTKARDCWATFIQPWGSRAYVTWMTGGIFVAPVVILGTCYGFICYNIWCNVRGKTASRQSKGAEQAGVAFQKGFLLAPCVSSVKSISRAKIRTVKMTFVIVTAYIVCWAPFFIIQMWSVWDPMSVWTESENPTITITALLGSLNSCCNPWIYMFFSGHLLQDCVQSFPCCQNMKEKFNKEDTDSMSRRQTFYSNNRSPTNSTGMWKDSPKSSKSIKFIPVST
Starred values were filed as active, the others as inactive; . = not tested or not shown.

SMILES	CHO parental Ca	OXTR ag	OX1R antag-1	OX1R antag-2	OXTR potentiate	V1R ag counter
CS(=O)(=O)c1ccc(Cl)c(NC(=O)c2cc(S(=O)(=O)N3CCOCC3)ccc2N2CCCC2)c1	-7.0	-0.5	-13.3	19.2	-8.5	-1.2
CC(C)CC(=O)Nc1ccc(C(=O)CN2C(=O)NC3(CCOc4ccccc43)C2=O)cc1 (centres undefined)	-9.0	1.4	-14.7	9.3	-7.6	-1.0
COc1cccc(CN(C)C(=O)c2cccc(S(=O)(=O)N3CCN(c4ccc(F)cc4)CC3)c2)c1OC	35.4*	5.5	13.3	35.6	-13.8	6.4
COc1cccc(NC(=S)NCc2cccs2)c1	6.5	-0.6	-0.8	7.8	-2.0	0.2
CCn1c(O)c(N=NC(=O)CNC(=O)/C=C/c2ccco2)c2ccccc21	-8.8	-1.1	-6.6	35.8*	-3.5	1.1
O=C(COC(=O)c1ccc([N+](=O)[O-])s1)NCCc1ccccc1	-12.1	-0.3	-9.8	27.2*	-3.9	0.6
Cn1c(N)c(C(=O)COC(=O)CC2CC3CCC2C3)c(=O)n(C)c1=O (centres undefined)	4.4	4.7	-2.6	30.1	-7.2	1.9
O=C(CCSc1nc2ccccc2s1)N/N=C/c1c(O)ccc2ccccc12	5.9	1.2	9.1	60.9*	-10.1	1.3
COc1ccc(CCn2c(-c3cc([N+](=O)[O-])cc([N+](=O)[O-])c3)nc3nc4ccccc4nc32)cc1	-12.1	0.1	-21.1	25.9	0.3	0.6
COc1ccc(CCC(=O)Nc2ccc(Cl)c(S(=O)(=O)N3CCCC3)c2)cc1	52.6*	10.1	35.5	25.8	-8.2	7.7
Cc1cc2nc(NCCCO)n(CC(=O)c3cc(C(C)(C)C)c(O)c(C(C)(C)C)c3)c2cc1C	8.6	3.6	5.1	17.4	-10.0	-0.5
O=C(O)c1cccc(Nc2ccncc2[N+](=O)[O-])c1	3.0	1.6	-17.6	38.5*	1.0	1.4
NNC(=O)C1CCCN1S(=O)(=O)c1ccc(Cl)cc1 (centres undefined)	-28.8	-0.5	-22.4	16.8	-9.2	0.2
Cn1cncc1C#Cc1ccc2c(=O)c3ccccc3oc2c1	-0.3	-0.4	1.6	42.2	-5.1	0.3
CC(C)=CCC/C(C)=C/CNC(=O)C[C@H]1C[C@H](C(=O)N(C(C)C)C(C)C)[C@@]2(C)c3[nH]c4cc(CCC(=O)N(C)C)ccc4c3CCN2C1=O	-9.5	.	22.0	10.4	.	.
Cc1ccccc1OCCn1c(C)nc2ccccc21	35.0*	17.3	37.8	21.5	-26.0	11.0
CC1CCCN(CCCNC(=O)C2CCC(CNS(=O)(=O)c3cccc4nsnc34)CC2)C1 (centres undefined)	-7.4	-0.4	0.9	48.2*	-7.6	0.0
N#CC(C#N)=C(Nc1ccc(F)cc1)SCc1cccc(F)c1	23.1	11.4	8.7	70.9*	-8.4	11.5
c1ccc2cc(C3CCCCC3)ncc2c1	-12.2	0.6	-16.9	3.1	-0.1	-0.4
CC(=O)c1sc(NC(=O)C2CCN(C(=O)c3ccc(F)cc3)CC2)nc1-c1ccccc1	0.9	-0.4	-24.1	12.7	-16.6	0.3
CC(C)C1C(C#N)=C(N)Oc2n[nH]c(-c3ccc4ccccc4c3)c21 (centres undefined)	34.2*	-0.9	42.1	-4.2	-11.5	0.9
CN(C)c1ccc2c3c(cccc13)C(=O)N(c1ccccc1)C2=O	5.3	2.4	3.2	19.7	-17.4	4.6
CCCCCCCCCCCCCCCCn1cc[n+](C)c1	71.2*	25.1*	84.9*	24.1	-20.0	34.9*
CCOC(=O)C1(Cc2ccc(Cl)cc2)CCN(C(C)Cc2ccc(O)c(OC)c2)CC1 (centres undefined)	38.1*	15.2	-15.3	15.3	-18.9	12.2
O=C(Nc1cccc2cccnc12)c1ccccc1Cl	-9.7	-2.7	-26.9	3.9	2.4	-1.3
SMILES	CHO parental Ca	OXTR ag	OX1R antag-1	OX1R antag-2	OXTR potentiate	V1R ag counter
O=C(NCc1ccccc1Cl)c1ccccc1CCc1ccccc1	65.6*	-0.1	23.3	50.4*	-4.7	2.7
COc1ccc2oc(=N)c(C(=O)Nc3ccc(F)cc3)cc2c1	3.0	1.0	4.7	4.0	6.1	0.1
COCCCN(C(=O)CCOc1ccccc1C)c1c(N)n(Cc2ccccc2)c(=O)[nH]c1=O	-18.6	-2.9	-23.1	7.5	-5.7	-1.1
COc1cccc(Oc2ccc(C(F)(F)F)cc2NC(=O)CN2C(=O)NC3(CCCC3)C2=O)c1	3.1	0.8	-14.6	5.8	-6.7	1.2
CSc1ccccc1NC(=O)Cn1nc([N+](=O)[O-])cc1C	-0.5	-0.1	-6.8	15.2	1.5	-0.3
CC(=O)Nc1ccc(NC(=O)Nc2ccc3c(c2)N(C)C(=O)CS3)cc1	-0.1	-0.1	-10.7	14.1	-0.9	0.8
CC1CCCCC1NC(=O)c1c(O)nc2ccccn2c1=O (centres undefined)	-5.7	-1.6	-29.5	27.8	3.6	-0.8
CC(C)(C)CC(=O)N[C@@H](Cc1ccccc1)c1nc2ccccc2[nH]1	-20.6	-0.3	-32.1	4.8	-1.7	0.1
Cc1nn(C)c(C)c1N1C(=O)c2cccc3c(N)ccc(c23)C1=O	50.6*	108.5*	62.2*	19.0	-12.4	127.9*
COCCCNC(=O)C[C@H]1C[C@H](C(=O)N2CCCCC2)[C@@]2(CCc3ccccc3)c3[nH]c4cc(CCC(=O)N(C)C)ccc4c3CCN2C1=O	-9.4	.	-14.6	11.4	.	.
Cc1ccc(N2C(=O)c3cccc4c(N)ccc(c34)C2=O)c2cccnc12	65.5*	132.9*	73.8*	2.3	-33.6	139.2*
Cc1ccc(C(=O)Nc2cccc(NC(=O)c3cccs3)c2)c(C)c1	-14.9	-0.7	9.9	64.1*	-14.2	1.1
COc1ccccc1OCC(=O)Nc1oc(-c2ccccc2)c(-c2ccccc2)c1C#N	-13.3	-0.5	-23.8	49.6*	-7.9	0.5
O=C(/C=C/c1ccc(Cl)c([N+](=O)[O-])c1)Nc1cccnc1	-17.5	0.6	3.4	54.4*	-8.3	3.0
NC(=Nc1ccccc1)Nc1ccccc1	41.6*	10.6	34.6	5.5	-24.5	10.0
c1ccc(CNc2nc(NCc3ccccc3)c3ccccc3n2)cc1	74.9*	28.3*	89.3*	6.7	-18.9	21.4*

Source: PubChem BioAssay (The Scripps Research Institute Molecular Screening Center)
